Data reported in ChEMBL document CHEMBL4622873, “Chlorosphaerolactylates A-D: Natural Lactylates of Chlorinated Fatty Acids Isolated from the Cyanobacterium Sphaerospermopsis sp. LEGE 00249” (2020).
Converted amounts (≈) assume the structure as drawn.

Legend:
Type in all cases: functional
Staphylococcus aureus = experiment: Bactericidal activity against Staphylococcus aureus spa type t1333/S54F9 by CLSI-based broth microdilution method
Summary of the method: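 S. aureus clinical isolate S54F9, revived on Mueller-Hinton agar at 37 °C from 25% (v/v) glycerol stocks held at -20 °C, then kept at 4 °C. Broth microdilution susceptibility test in 96-well plates, after which the upper wells were subcultured onto solid MSA agar to read the bactericidal endpoint.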

Staphylococcus hominis = experiment: Antibiofilm activity against coagulase-negative Staphylococcus hominis FI31 incubated for 48 hrs by crystal violet staining-based method
Summary of the method: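 Strain FI31 is a clinical isolate recovered from an infected prosthesis. Media and solutions were made in ultrapure deionized water and sterilized by autoclaving at 121 °C for 15 min.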

Candida parapsilosis = experiment: Fungicidal activity against Candida parapsilosis SMI416 by CLSI-based broth microdilution method; conditions: Lodderomyces parapsilosis
Summary of the method: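 C. parapsilosis SMI416, a clinical isolate from a bloodstream infection, revived on Mueller-Hinton agar at 37 °C from 25% (v/v) glycerol stocks held at -20 °C, then maintained at 4 °C. Media and solutions were made in ultrapure water and autoclaved at 121 °C for 15 min.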

Row | SMILES | MBC (Staphylococcus aureus) [mM] | MBIC50 (Staphylococcus hominis) [mM] | MFC (Candida parapsilosis) [mM]
1 | C[C@H](OC(=O)CCCCC(Cl)CCCCCCCl)C(=O)O (some centres not stated) | 2.7 to 6 (≈ 921 to 2050 µg/mL) | 0.5 to 1.1 | 2.7 to 6 (≈ 921 to 2050 µg/mL)
2 | CCCCCCC(Cl)CCCCC(=O)OC(C)C(=O)O (configuration not stated) | 2.7 to 6 (≈ 828 to 1840 µg/mL) | 0.5 to 1.1 | 2.7 to 6 (≈ 828 to 1840 µg/mL)
3 | CC(OC(=O)CCCCC(Cl)CCCCCC(Cl)Cl)C(=O)O (configuration not stated) | 2.7 to 6 (≈ 1010 to 2250 µg/mL) | 0.5 to 1.1 | 2.7 to 6 (≈ 1010 to 2250 µg/mL)
4 | CC(OC(=O)CCCCCCCCCCCCl)C(=O)O (configuration not stated) | 2.7 to 6 (≈ 828 to 1840 µg/mL) | 0.5 to 1.1 | 2.7 to 6 (≈ 828 to 1840 µg/mL)
